Assay results gathered from unrelated publications.
Lines come from different studies, so protocols differ.
CDK7 with cyclin H: Cyclin-dependent kinase 7, with cyclin H (CDK7, Homo sapiens, UniProt P50613)
CDK7: Cyclin-dependent kinase 7 (CDK7, Homo sapiens, UniProt P50613)

O=c1cc(-c2ccccc2)oc2ccccc12 gave an inhibition of 41.7% (CDK7 with cyclin H; enzyme activity; inhibitor; ADP detection; 10 µM).
For O=C(Nc1cnn(-c2csc(C(=O)NC3COC3)c2)c1)Nc1ccccc1Cl, the remaining activity was 99.7% (CDK7 with cyclin H; enzyme activity; inhibitor; 5 µM).
The remaining signal of COc1cc(Nc2c(C#N)cnc3cc(OCCCN4CCN(C)CC4)c(OC)cc23)c(Cl)cc1Cl is reported as 113% (CDK7 with cyclin H; cell-free assay; 0.5 µM).
The remaining binding of CNC(=O)c1ccc(Nc2ncc(C(F)(F)F)c(NCc3nccnc3N(C)S(C)(=O)=O)n2)cc1 is reported as 59% (CDK7; cell-free assay; competition with immobilised ligand; 0.1 µM).
O=C1C[C@@H](c2ccc(O)c(O[C@@H]3O[C@H](CO)[C@@H](O)[C@H](O)[C@H]3O)c2)Oc2cc(O[C@@H]3O[C@H](CO)[C@@H](O)[C@H](O)[C@H]3O)ccc21 has an inhibition of 36.6% (CDK7 with cyclin H; enzyme activity; inhibitor; ADP detection; 10 µM).
With Cn1cnc(Br)c1C1=CN(c2ncnc3[nH]cnc23)CCS1 the inhibition was 44.3% (CDK7; enzyme activity; inhibitor; radiometric; 2 µM).
With O=C1Nc2ccc(Cl)cc2C1=Cc1cc(Cl)c(O)c(Cl)c1 the remaining signal was 96.7% (CDK7 with cyclin H; cell-free assay; 0.5 µM).
CC[C@]12CCCN3CCc4c(n(c5ccccc45)[C@@](O)(C(=O)OC)C1)[C@@H]32 has an inhibition of -20.8% (CDK7 with cyclin H; enzyme activity; inhibitor; ADP detection; 10 µM).
For CN(C)C(=O)Cn1cc(-c2nc([C@@](C)(c3ccc(-c4cnc(N)nc4)cc3)C3CC3)no2)cn1, the remaining binding was 59% (CDK7; cell-free assay; competition with immobilised ligand; 1 µM).
For CCCCCC[C@@H](C)/C=C(C)/C=C/C(=O)N[C@H]1CC2(O[C@H]1O)[C@@H]1O[C@@H]1C(=O)[C@@H]1O[C@@H]12 (some centres unmarked), the inhibition was -18.5% (CDK7 with cyclin H; enzyme activity; inhibitor; ADP detection; 10 µM).
For C[C@@H]1CN(c2cc(-c3n[nH]c4ccc(OC5(C)CC5)cc34)ncn2)C[C@H](C)O1, the remaining binding was 56% (CDK7; cell-free assay; competition with immobilised ligand; 0.1 µM).
CC(C)c1ccc(NC(=O)c2cccs2)c(-c2nc3ccccc3[nH]c2=O)c1 has an activity vs control of 85% (CDK7; enzyme activity; inhibitor; 1 µM).
With O=C1C[C@@H](c2ccc(O)cc2)Oc2cc(O)cc(O)c21 the inhibition was 3.7% (CDK7 with cyclin H; enzyme activity; inhibitor; ADP detection; 10 µM).
The remaining binding of CN(c1ccnc(CNc2nc(Nc3ccc4c(c3)CC(=O)N4)ncc2C(F)(F)F)n1)S(C)(=O)=O is reported as 3.5% (CDK7; cell-free assay; competition with immobilised ligand; 1 µM).
CCCOc1ccc(OC)c(F)c1C(=O)c1ccc(C(=O)N[C@@H]2CNC[C@H]2NC(=O)c2ccc3[nH]ncc3c2)cc1 has a remaining activity of 13% (CDK7; enzyme activity; inhibitor; 10 µM).
Cc1ccc(C(=O)Nc2ccc(CN3CCN(C)CC3)c(C(F)(F)F)c2)cc1C#Cc1cnc2cccnn12 has a remaining activity of 47% (CDK7; enzyme activity; inhibitor; 23.5 nM).
CN1CCN(c2cnc3c(C4CCN(C(=O)c5ccc(OC(F)(F)F)cc5N)CC4)ncnc3c2)CC1 gave a remaining binding of 89% (CDK7; cell-free assay; competition with immobilised ligand; 1 µM).
For COc1cc2ncnc(Nc3ccc(F)c(Cl)c3)c2cc1OCCCN1CCOCC1, the remaining signal was 105% (CDK7 with cyclin H; cell-free assay; 0.5 µM).
CNC(=O)c1cc(Oc2ccc(NC(=O)Nc3ccc(Cl)c(C(F)(F)F)c3)cc2)ccn1 has an inhibition of -36% (CDK7 with cyclin H; enzyme activity; inhibitor; 10 µM).
The activity vs control of Cc1ccc(C(=O)NCc2ccsc2)cc1C#Cc1cn(C(C)C)c2ncnc(N)c12 is reported as 94% (CDK7; enzyme activity; inhibitor; 1 µM).
The remaining activity of O=C(Nc1cnn(-c2csc(C(=O)NC3COC3)c2)c1)Nc1c(F)cccc1Cl is reported as 95.8% (CDK7 with cyclin H; enzyme activity; inhibitor; 5 µM).
CC(C)(C)c1nc(-c2cccc(NS(=O)(=O)c3c(F)cccc3F)c2F)c(-c2ccnc(N)n2)s1 gave a remaining activity of 109% (CDK7 with cyclin H; enzyme activity; inhibitor; radiometric; 1 µM).
O=c1cc(-c2ccccc2)oc2cc(O)cc(O)c12 gave an inhibition of 58.8% (CDK7 with cyclin H; enzyme activity; inhibitor; ADP detection; 10 µM).
With CO[C@@H](C)c1c(Nc2ccc([C@H](N(C)C(=O)C3CCS(=O)(=O)CC3)C(F)(F)F)cc2)cnc2cc(Cl)nn12 the remaining binding was 100% (CDK7; cell-free assay; competition with immobilised ligand; 1 µM).
For O=C(O)c1cc(O)c(O)c(O)c1, the inhibition was -3% (CDK7 with cyclin H; enzyme activity; inhibitor; ADP detection; 10 µM).
CNC(=O)Nc1ccc2c(c1)[C@@]1(CC2)OC(=O)N(CC(=O)N(Cc2ccc(F)cc2)[C@@H](C)C(F)(F)F)C1=O has a remaining binding of 76% (CDK7; cell-free assay; competition with immobilised ligand; 1 µM).
With COc1ccc(-c2coc3cc(O)cc(O)c3c2=O)cc1 the inhibition was 41.3% (CDK7 with cyclin H; enzyme activity; inhibitor; ADP detection; 10 µM).
With O=C(NCc1ncc(C(F)(F)F)cc1Cl)c1ccc2c(c1)C1(CCS(=O)(=O)CC1)[C@@H](C1CC1)N2S(=O)(=O)c1ccc(F)cc1 the remaining binding was 56% (CDK7; cell-free assay; competition with immobilised ligand; 1 µM).
CCN(CC)c1ccc(C2=NNC(=O)CC2C)cc1[N+](=O)[O-] (centres unmarked) gave a remaining activity of 96% (CDK7; enzyme activity; inhibitor; 10 µM).
